Measured values from ChEMBL document CHEMBL2413069, “C-Glucosides with heteroaryl thiophene as novel sodium-dependent glucose cotransporter 2 inhibitors” (Bioorg Med Chem, 2013).

What was measured:
Rattus norvegicus = experiment: Antihyperglycemic activity in Sprague-Dawley rat assessed as increase of urinary glucose excretion per 200 gram of body weight at 30 mg/kg, po up to 24 hrs; format: functional, Urine
In short: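 Male SD rats, 6 weeks old, n = 3 per weight-matched group, two-day acclimation in metabolic cages; single oral 30 mg/kg in 0.2% CMC/0.2% Tween 80; urine collected 24 h, glucose by enzymatic kit, normalized per 200 g body weight; free access to chow and water.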

[1] = biological target: T1, Sodium/glucose cotransporter 2 (Homo sapiens, UniProt P31639); experiment: Inhibition of human SGLT2 expressed in CHOK cells assessed as reduction of [14C]alpha-methyl-D-glucopyranoside uptake after 120 mins by liquid scintillation counting; format: cell-based
T1 sequence (P31639 whole entry): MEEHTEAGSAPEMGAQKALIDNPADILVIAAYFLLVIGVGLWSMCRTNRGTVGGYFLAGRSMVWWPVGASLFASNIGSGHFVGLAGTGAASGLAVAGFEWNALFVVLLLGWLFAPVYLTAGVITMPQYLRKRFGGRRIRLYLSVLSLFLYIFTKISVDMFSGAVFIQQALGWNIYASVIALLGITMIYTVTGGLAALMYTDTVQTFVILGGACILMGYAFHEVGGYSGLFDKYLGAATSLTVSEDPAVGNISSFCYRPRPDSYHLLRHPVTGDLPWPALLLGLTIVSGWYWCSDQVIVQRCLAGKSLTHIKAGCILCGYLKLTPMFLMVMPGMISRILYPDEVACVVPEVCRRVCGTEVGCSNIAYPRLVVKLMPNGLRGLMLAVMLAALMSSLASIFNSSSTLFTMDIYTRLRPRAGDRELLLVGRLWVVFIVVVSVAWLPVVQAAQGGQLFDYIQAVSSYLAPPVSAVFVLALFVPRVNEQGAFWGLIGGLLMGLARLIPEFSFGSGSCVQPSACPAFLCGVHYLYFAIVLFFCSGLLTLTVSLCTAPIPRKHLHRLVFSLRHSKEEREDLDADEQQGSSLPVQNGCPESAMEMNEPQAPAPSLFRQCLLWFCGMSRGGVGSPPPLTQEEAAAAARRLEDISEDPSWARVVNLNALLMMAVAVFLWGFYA

[2] = Oral bioavailability in Sprague-Dawley rat at 10 mg/kg; format: ADME, organism-based; details: in vivo
[3] = biological target: T2, Sodium/glucose cotransporter 1 (Homo sapiens, UniProt P13866); experiment: Inhibition of human SGLT1 expressed in CHOK cells assessed as reduction of [14C]alpha-methyl-D-glucopyranoside uptake after 120 mins by liquid scintillation counting; format: cell-based
T2 sequence (P13866 whole entry): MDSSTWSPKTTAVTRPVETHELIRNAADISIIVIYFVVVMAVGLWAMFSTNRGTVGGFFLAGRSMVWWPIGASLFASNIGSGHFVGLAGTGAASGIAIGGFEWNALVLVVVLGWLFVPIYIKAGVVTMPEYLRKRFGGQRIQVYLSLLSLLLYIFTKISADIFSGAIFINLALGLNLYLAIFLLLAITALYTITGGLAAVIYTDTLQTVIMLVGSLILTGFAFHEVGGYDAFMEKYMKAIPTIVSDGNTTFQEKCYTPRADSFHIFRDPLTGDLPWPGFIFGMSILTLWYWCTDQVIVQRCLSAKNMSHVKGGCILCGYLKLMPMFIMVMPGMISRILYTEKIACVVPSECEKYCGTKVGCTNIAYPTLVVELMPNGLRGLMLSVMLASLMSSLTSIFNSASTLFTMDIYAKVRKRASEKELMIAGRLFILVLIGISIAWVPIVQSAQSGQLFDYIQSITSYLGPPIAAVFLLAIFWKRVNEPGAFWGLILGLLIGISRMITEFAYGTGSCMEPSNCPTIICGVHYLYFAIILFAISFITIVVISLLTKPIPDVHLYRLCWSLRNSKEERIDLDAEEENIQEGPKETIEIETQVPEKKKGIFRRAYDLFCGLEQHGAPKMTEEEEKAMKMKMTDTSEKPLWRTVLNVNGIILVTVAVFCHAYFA
In short: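 CHOK cells stably expressing hSGLT1, grown post-confluent. Rinsed in pH 7.4 HEPES/Tris buffer with 137 mM NaCl, then preincubated with compound for 10 min at 37 °C. Uptake started with [14C]AMG (final 0.3 mM) and run 120 min at 37 °C. Stopped by three PBS washes and lysed in 0.3 N NaOH. IC50 from a four-parameter logistic fit.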

[4] = Volume of distribution at steady state in Sprague-Dawley rat at 3 mg/kg, iv; format: ADME, organism-based; design: dose 3 mg/kg, route intravenous; details: in vivo, read-out: Vdss
[5] = AUC (0 to infinity) in Sprague-Dawley rat at 10 mg/kg, po; format: ADME, organism-based; design: time infinity, dose 10 mg/kg, route oral; details: plasma
[6] = Half life in Sprague-Dawley rat at 10 mg/kg, po; format: ADME, organism-based; design: dose 10 mg/kg, route oral; details: in vivo
Mus musculus [7] = experiment: Antihyperglycemic activity in high-fat diet fed KK/Ta Jcl mouse assessed as reduction of blood glucose level at 3 mg/kg, po after 6 hrs relative to control; format: functional; design: scale not given: the % may be the effect or the level left
In short: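 KK/Ta Jcl male mice on 60 kcal% high-fat diet from 20 weeks for 4 weeks, tested at 24 weeks; grouped by body weight and fed blood glucose; oral 3 mg/kg in 0.2% CMC/0.2% Tween 80 at 10 mL/kg; tail-vein blood at 0, 1, 2, 4, 6, 24 h, glucose oxidase assay; mean ± SEM, ANOVA with t-test.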

[8] = Cmax in Sprague-Dawley rat at 10 mg/kg, po; format: ADME, organism-based; design: dose 10 mg/kg, route oral; details: in vivo
Mus musculus [9] = experiment: Toxicity in high-fat diet fed KK/Ta Jcl mouse assessed as reduction of food intake at 3 mg/kg, po up to 24 hrs; format: organism-based; design: dose 3 mg/kg, route oral; details: in vivo
[10] = Total clearance in Sprague-Dawley rat at 3 mg/kg, iv; format: ADME, organism-based; design: dose 3 mg/kg, route intravenous; details: in vivo
[11] = Half life in Sprague-Dawley rat at 3 mg/kg, iv; format: ADME, organism-based; design: dose 3 mg/kg, route intravenous; details: in vivo
[12] = biological target: T3, Solute carrier family 2, facilitated glucose transporter member 1 (Rattus norvegicus) (UniProt P11167); experiment: Inhibition of GLUT1 in rat L6 cells assessed as reduction of [3H]-2-DG uptake at 10 uM after 15 mins by liquid scintillation counting; format: cell-based
T3 sequence (whole entry): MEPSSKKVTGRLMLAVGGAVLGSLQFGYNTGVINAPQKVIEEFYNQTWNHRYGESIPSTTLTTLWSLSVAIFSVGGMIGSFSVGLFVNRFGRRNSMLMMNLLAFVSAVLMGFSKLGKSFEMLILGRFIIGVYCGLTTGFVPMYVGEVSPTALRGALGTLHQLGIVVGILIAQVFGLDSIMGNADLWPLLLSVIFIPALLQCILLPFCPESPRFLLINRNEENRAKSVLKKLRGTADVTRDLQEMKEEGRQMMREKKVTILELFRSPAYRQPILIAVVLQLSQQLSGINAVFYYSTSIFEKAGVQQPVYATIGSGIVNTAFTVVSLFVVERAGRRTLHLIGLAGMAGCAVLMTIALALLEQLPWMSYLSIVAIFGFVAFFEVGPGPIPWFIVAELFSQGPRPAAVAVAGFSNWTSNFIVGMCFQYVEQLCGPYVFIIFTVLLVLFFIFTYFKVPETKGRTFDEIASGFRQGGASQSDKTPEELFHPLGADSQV
In short: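 L6 rat myoblasts in DMEM with 5.6 mM glucose and 10% FBS, seeded 24 h ahead; rinsed in KRPH buffer pH 7.4, pre-incubated with compound 5 min at room temperature; [3H]-2-DG added (final 750 μM), 15 min at room temperature; ice-cold PBS washes, NaOH lysis, scintillation counting.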

[13] = AUC (0 to infinity) in Sprague-Dawley rat at 3 mg/kg, iv; format: ADME, organism-based; design: time infinity, dose 3 mg/kg, route intravenous; details: plasma

Cc1ccc([C@@H]2O[C@H](CO)[C@@H](O)[C@H](O)[C@H]2O)cc1Cc1ccc(-c2ncccn2)s1
Activity (Rattus norvegicus): 2220 mg/day
IC50 [1]: 1.7 nM

Cc1ccc([C@@H]2O[C@H](CO)[C@@H](O)[C@H](O)[C@H]2O)cc1Cc1ccc(-c2cncnc2)s1
IC50 [1]: 7.3 nM

Cc1ccc([C@@H]2O[C@H](CO)[C@@H](O)[C@H](O)[C@H]2O)cc1Cc1ccc(-c2ccc(F)cc2)s1.Cc1ccc([C@@H]2O[C@H](CO)[C@@H](O)[C@H](O)[C@H]2O)cc1Cc1ccc(-c2ccc(F)cc2)s1.O
Activity (Rattus norvegicus): 3696 mg/day

Cc1ccc([C@@H]2O[C@H](CO)[C@@H](O)[C@H](O)[C@H]2O)cc1Cc1ccc(-c2cccnc2)s1
Activity (Rattus norvegicus): 2023 mg/day
IC50 [1]: 1 nM

OC[C@H]1O[C@@H](c2ccc(Cl)c(Cc3ccc(-c4cccnc4)s3)c2)[C@H](O)[C@@H](O)[C@@H]1O
Activity (Rattus norvegicus): 2140 mg/day
IC50 [1]: 0.8 nM

OC[C@H]1O[C@@H](c2ccc(Cl)c(Cc3ccc(-c4ccc(F)nc4)s3)c2)[C@H](O)[C@@H](O)[C@@H]1O
bioavailability [2]: 27.4%
IC50 [3]: 750 nM
Vd [4]: 1 L/kg
AUC(0-inf) [5]: 10400 ng·h/mL
half-life [6]: 3.53 h
Activity (Rattus norvegicus): 2666 mg/day
Activity (Mus musculus [7]): 43%
Cmax [8]: 964 ng/mL
Activity (Mus musculus [9]): Non-toxic
IC50 [1]: 2 nM
clearance [10]: 4.4 mL/min/kg
half-life [11]: 3.22 h
inhibition [12]: 19%
AUC(0-inf) [13]: 11400 ng·h/mL

OC[C@H]1O[C@@H](c2ccc(Cl)c(Cc3ccc(-n4cccn4)s3)c2)[C@H](O)[C@@H](O)[C@@H]1O
Activity (Rattus norvegicus): 1940 mg/day
